Screening data from PubChem BioAssay.
Only some compounds are listed: those with a hit (about 3.9% of all), similar ones and a draw of the others.
TAAR1 antag: human TAAR1 antagonism; AID 624466; actives 1.5% (n = 360,000); CHO RD-HGA16 TAAR1, Fluo-8 calcium fluorescence, antagonist; Q96RJ0; inhibition, % at 3 µM;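 active = inhibition above a per-plate cutoff, the mean inhibition of test compounds on that plate plus 3 SD, cut at about 49% in these data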;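 note: 0% = DMSO plus EC80 beta-PEA response and 100% = DMSO alone without agonist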
Target sequence (Q96RJ0 whole entry, looked up): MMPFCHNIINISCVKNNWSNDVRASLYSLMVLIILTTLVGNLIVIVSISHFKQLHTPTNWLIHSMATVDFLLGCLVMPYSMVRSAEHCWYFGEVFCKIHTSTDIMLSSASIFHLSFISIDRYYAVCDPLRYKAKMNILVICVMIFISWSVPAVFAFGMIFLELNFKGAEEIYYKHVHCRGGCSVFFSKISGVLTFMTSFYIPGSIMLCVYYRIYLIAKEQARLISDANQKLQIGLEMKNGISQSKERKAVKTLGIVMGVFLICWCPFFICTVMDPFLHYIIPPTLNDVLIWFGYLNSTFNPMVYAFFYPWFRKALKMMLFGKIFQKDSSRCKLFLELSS
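System: CHO RD-HGA16 cells bearing hTAAR1. Reagent: EC80 β-phenethylamine stimulus. Schedule: seeding 17-24 h prior, 75-min 37 °C, 30-min RT dye loading. Signal: Fluo-8 intracellular calcium dye fluorescence, real-time kinetic reads. Read-out: % inhibition from peak post-agonist over basal fluorescence ratio. Benchmarks: vehicle wells and EC80 agonist wells. Replicates: n of 1.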
CRFBP-R2 block: blocks CRF-induced signaling of the CRF-BP/CRF-R2 complex | HEK293 CRF-R2/CRF-BP, CRF-induced calcium fluorescence | inhibition, % at 11.8 µM | actives 0.59% (n = 350,000) | AID 588475;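 active = inhibition of the ligand-induced calcium signal above about 50% at the single tested concentration, limit read from the data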
TAAR1 ag: agonists of human TAAR1; Q96RJ0; CHO RD-HGA16 TAAR1, Fluo-8 calcium fluorescence; vehicle wells 0%, saturating PEA agonist 100%; activation, % at 3 µM; actives 0.99% (n = 360,000); AID 624467;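 active = activation above the mean activation of all test compounds in the run plus 3 SD, cut at about 38% in these data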
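Repeats: no replicates (n 1) | Material: CHO-derived RD-HGA16 cells with stable Gα16 and human TAAR1 | Technique: Kinetic Fluo-8 calcium fluorescence | Schedule: 17-24 h seeding, 75 min 37 °C dye, 30 min RT | Evaluation: % activation from peak over basal fluorescence ratio, DMSO-to-PEA scaled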
TMEM16A act: mouse TMEM16A channel activation, primary screen | Q8BHY3 | B-score at 10 µM | AID 623877 | actives 0.3% (n = 340,000) | HEK293 TMEM16A/YFP-H148Q/I152L, iodide quench fluorescence; active compounds read low;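 active = fluorescence-ratio B-score plate-corrected deviation score at least 3 library SD below zero, with starting fluorescence score within 5 deviations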;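 note: channel opened by trigger with iodide after compound preincubation; score built on the fluorescence ratio of max minus min over baseline; more negative score means more quench and so TMEM16A activation or potentiation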
ANO1 block: blocks the mouse calcium-activated chloride channel TMEM16A | Q8BHY3 | HEK293 TMEM16A/YFP iodide influx fluorescence, ionomycin | normalized B-score (activity score, 25-100; higher = stronger inhibition) at 10 µM | actives 1.2% (n = 310,000) | AID 588511;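 active = ratio plate-corrected score three or more library SD toward inhibition, starting fluorescence score within five deviations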;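 note: score derived from kinetic fluorescence span divided by baseline fluorescence per well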
CRFBP-R2 agonist: agonists of human CRF-binding protein/CRF-R2 receptor complex. activation, % at 13.2 µM. actives 0.46% (n = 350,000). AID 588473. HEK293 CRF-R2/CRF-BP, calcium dye fluorescence (FLIPR); percent of saturating CRF peptide response;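 active = activation of at least 50%, plus an integration ratio under a set limit after plate pattern correction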;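 note: plate controls were neutral control wells without compound for no effect and CRF at EC100 for full effect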
nonsel antag count: nonselective antagonism, TAAR1 counter-screen. shares compounds with TAAR1 antag. counterscreen cell line, calcium fluorescence, antagonist mode. inhibition, % at 3 µM. actives 77% (n = 2,400). AID 651780; in the data active = inhibition above about 22%;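 note: CHO-Ga16 host cells stimulated with ATP at an EC80 level; 0% = agonist EC80 plus vehicle and 100% = vehicle without agonist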
TAAR1 antag conf: human TAAR1 antagonism, confirmed | shares compounds with TAAR1 antag | TAAR1-expressing cells, fluorescence antagonist read-out | inhibition, % at 3 µM | actives 40% (n = 2,400); in the data active = inhibition above about 49%;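 note: CHO-Ga16 host cells challenged with agonist PEA near its EC80; 0% = agonist at EC80 plus vehicle and 100% = vehicle with no agonist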
Ga16 ag counter: counter-screen for TAAR1 antagonists: nonselective Ga16 agonists; actives 18% (n = 2,400); Ga16-expressing cells, calcium fluorescence, agonist counterscreen; activation, % at 3 µM; shares compounds with TAAR1 antag; in the data active = activation above about 12%;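 note: 0% = vehicle wells and 100% = saturating stimulus response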
TAAR1 ag count: activates human TAAR1 in antagonist counter-screen | actives 2% (n = 2,400) | hTAAR1 cell line, fluorescence activation, agonist mode | activation, % at 3 µM | AID 651955 | shares compounds with TAAR1 antag; in the data active = activation above about 37%;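 note: CHO cells stably expressing TAAR1 with calcium dye readout; 0% = DMSO vehicle and 100% = full agonist response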
* = called active by the depositor; i = inactive; nt = no result given.

SMILES	TAAR1 antag	CRFBP-R2 block	TAAR1 ag	TMEM16A act	ANO1 block	CRFBP-R2 agonist	nonsel antag count	TAAR1 antag conf	Ga16 ag counter	TAAR1 ag count
O=S(=O)(NC1CCCCC1N1CCN(c2ccc(F)cc2)CC1)c1ccccc1 (stereo unspecified)	-34.3	-13.4	-1.1	i	i	-0.3	nt	nt	nt	nt
CN(C(=O)c1cnc(N2CCN(c3ncccn3)CC2)c2ccccc12)c1ccc(Cl)cc1	50.9*	5.2	14.4	i	i	9.5	15.2	39.5	8.0	12.6
COc1ccc(N2CCN(c3nc(Nc4ccc(C)c(F)c4)nc(N4CCCC4)n3)CC2)cc1	-19.1	11.3	-0.5	i	i	3.6	nt	nt	nt	nt
O=[N+]([O-])c1ccccc1N(S(=O)(=O)c1ccccc1)S(=O)(=O)c1ccccc1	72.2*	17.4	2.9	i	nt	-2.6	24.1*	50.3*	3.2	3.5
COc1ccc(CCNC(=O)c2nnn(CC(=O)Nc3cccc(F)c3)c2N)cc1OC	-47.5	-7.3	8.4	i	i	1.8	nt	nt	nt	nt
COCCN(CCOC)C(=O)COC(=O)c1cc([N+](=O)[O-])ccc1Cl	-27.1	-1.8	0.5	i	i	0.1	nt	nt	nt	nt
CCOC(=O)[C@]12CCC=C1N(Cc1ccco1)C(=O)[C@H](CC(=O)NCCCCc1ccccc1)C2	-19.7	nt	2.7	nt	nt	nt	nt	nt	nt	nt
COc1ccc(OC2C(=O)N(CCc3ccc(OC)c(OC)c3)C2c2ccc3c(c2)OCO3)cc1 (stereo unspecified)	57.5*	33.9	5.7	i	i	4.1	22.3*	24.5	5.4	1.4
CCS(=O)(=O)c1ccc(-c2csc(-c3ccccc3)n2)c(Cl)c1Cl	67.7*	-56.1	13.8	i	25*	7.2	23.6*	24.2	2.3	4.8
COc1cc(-c2c(C#N)c(N)nc3c2CCCC3)ccc1O	-5.1	4.0	6.6	i	i	-1.4	nt	nt	nt	nt
COc1cc(CCC(=O)Nc2ccc(S(=O)(=O)NC3=NCCCCC3)cc2)cc(OC)c1OC	-21.4	4.1	1.3	i	i	2.0	nt	nt	nt	nt
Cc1ccc(CNC(=O)CSc2nc(=O)n3cccc(C)c3n2)cc1	-9.3	-6.0	0.0	i	i	-1.8	nt	nt	nt	nt
Cn1c(=O)oc2cc(S(=O)(=O)CCC(=O)Nc3ccccc3)ccc21	-1.7	-11.9	2.3	i	i	-0.8	nt	nt	nt	nt
NC(=O)C1CC(=O)N(c2ccc(OCc3c(F)cccc3Cl)cc2)C1 (stereo unspecified)	-5.9	9.2	5.2	i	i	-3.7	nt	nt	nt	nt
CC[C@H](C)C(C(=O)N1CCN(C(=O)OC(C)(C)C)CC1)n1cc(C(Cc2ccc(O)cc2)NC(=O)OC(C)(C)C)nn1 (stereo partly specified)	55.8*	-1.5	22.2	i	i	-6.6	30.1*	48.5	6.6	7.5
CCCCn1c(N)c(N(CC(C)C)C(=O)c2ccc(OC)c(S(=O)(=O)N3CCOCC3)c2)c(=O)[nH]c1=O	6.0	-10.4	15.6	i	nt	0.0	nt	nt	nt	nt
CC(C)n1c(SCC(=O)Nc2nncs2)nnc1-c1ccco1	nt	12.9	nt	nt	i	-0.1	nt	nt	nt	nt
COc1ccc(-c2cc(-c3ccc(O)cc3)nc(N)c2C#N)cc1OC	50.4*	7.7	13.4	i	i	-0.1	26.2*	46.2	7.7	14.6
COc1ccccc1NC(=O)Nc1ccc(NC(=O)c2ccccc2O)cc1	61.0*	-1.1	11.9	i	i	-3.2	39.0*	46.4	7.0	5.1
O=S1(=O)CC(N2CCN(c3ncccn3)CC2)CN1Cc1ccc(F)cc1 (stereo unspecified)	8.6	nt	-0.2	nt	nt	nt	nt	nt	nt	nt
Cc1noc(C)c1COc1cccc(C(=O)OC(C)C(=O)Nc2c(C)n(C)n(-c3ccccc3)c2=O)c1 (stereo unspecified)	-10.7	-15.5	2.9	i	i	0.6	nt	nt	nt	nt
